The values that follow come from ChEMBL document CHEMBL4396947, “Synthesis and characterization of novel isoform-selective IP6K1 inhibitors” (Bioorg Med Chem Lett, 2019).

The target in experiment [1] is Ephrin type-B receptor 4 (Homo sapiens) (UniProt P54760). As to the kind of experiment: Inhibition of recombinant human EPHB4 (561 to end residues) assessed as residual activity at 10 uM using poly (Glu,Tyr) 4:1 as substrate incubated for 40 mins in presence of [gamma-33P]ATP at Km concentration by radiometric assay relative to control.
Experiment [2] concerns the target MAP kinase-interacting serine/threonine-protein kinase 2 (Homo sapiens) (UniProt Q9HBH9). As to the kind of experiment: Inhibition of full length recombinant human MNK2 assessed as residual activity at 10 uM using myelin basic protein as substrate incubated for 40 mins in presence of [gamma-33P]ATP at Km concentration by radiometric assay relative to control.
Experiment [3] deals with Serine/threonine-protein kinase 17A (Homo sapiens) (UniProt Q9UEE5). As to the kind of experiment: Inhibition of human full length recombinant DRAK1 assessed as residual activity at 10 uM using KKLNRTLSFAEPG as substrate incubated for 40 mins in presence of [gamma-33P]ATP at Km concentration by radiometric assay relative to control.
The target in experiment [4] is Inositol hexakisphosphate kinase 1 (Homo sapiens, UniProt Q92551). The experiment can be described thus: Binding affinity to IP6K1 (unknown origin) assessed as change in melting temperature at 11.1 uM by SYPRO orange dye based assay.
For experiment [5], the species on record is Homo sapiens. The experiment can be described thus: Inhibition of recombinant full length human PI3K p120gamma R459Q mutant assessed as residual activity at 10 uM using phosphatidylinositol-4,5 bisphosphate as substrate incubated for 40 mins in presence of [gamma-33P]ATP at Km concentration by radiometric assay relative to control.
Experiment [6] deals with Mitogen-activated protein kinase kinase kinase 5 (Homo sapiens) (UniProt Q99683). The experiment can be described thus: Inhibition of recombinant human ASK1 (649 to 946 residues) assessed as residual activity at 10 uM using myelin basic protein as substrate incubated for 40 mins in presence of [gamma-33P]ATP at Km concentration by radiometric assay relative to control.
Experiment [7] concerns the target Tyrosine-protein kinase ABL1 (Homo sapiens) (UniProt P00519). As to the kind of experiment: Inhibition of human recombinant ABL (27 to end residues) assessed as residual activity at 10 uM using EAIYAAPFAKKK as substrate incubated for 40 mins in presence of [gamma-33P]ATP at Km concentration by radiometric assay relative to control.
Experiment [8] concerns the target cGMP-dependent protein kinase 1 (Homo sapiens) (UniProt Q13976). As to the kind of experiment: Inhibition of recombinant full length human PKG1alpha assessed as residual activity at 10 uM using RRRLSFAEPG as substrate incubated for 40 mins in presence of [gamma-33P]ATP at Km concentration by radiometric assay relative to control.
For experiment [9], the target named is Epidermal growth factor receptor (Homo sapiens) (UniProt P00533). As to the kind of experiment: Inhibition of recombinant human EGFR (696 to end residues) assessed as residual activity at 10 uM using poly (Glu,Tyr) 4:1 as substrate incubated for 40 mins in presence of [gamma-33P]ATP at Km concentration by radiometric assay relative to control.
The species entered for experiment [10] is Homo sapiens. As to the kind of experiment: Inhibition of recombinant human PRAK 5 R291E mutant assessed as residual activity at 10 uM using KKLRRTLSVA as substrate incubated for 40 mins in presence of [gamma-33P]ATP at Km concentration by radiometric assay relative to control.
Experiment [11] concerns the target Tyrosine-protein kinase Lyn (Homo sapiens) (UniProt P07948). The experiment can be described thus: Inhibition of full length recombinant human LYN assessed as residual activity at 10 uM using poly (Glu,Tyr) 4:1 as substrate incubated for 40 mins in presence of [gamma-33P]ATP at Km concentration by radiometric assay relative to control.
For experiment [12], the system named is Glycogen synthase kinase-3 beta (Homo sapiens), P49841 [UNDEFINED MUTATION]. The experiment can be described thus: Inhibition of human recombinant GSK3beta H350L mutant (2 to end residues) assessed as residual activity at 10 uM using YRRAAVPPSPSLSR as substrate incubated for 40 mins in presence of [gamma-33P]ATP at Km concentration by radiometric assay relative to control.

Experiment [13] concerns the target Platelet-derived growth factor receptor beta (Homo sapiens) (UniProt P09619). The experiment can be described thus: Inhibition of recombinant human PDGFRbeta (557 to end residues) assessed as residual activity at 10 uM using poly (Glu,Tyr) 4:1 as substrate incubated for 40 mins in presence of [gamma-33P]ATP at Km concentration by radiometric assay relative to control.

Experiment [14] concerns Eukaryotic elongation factor 2 kinase (Homo sapiens), O00418 [H23R]. As to the kind of experiment: Inhibition of recombinant human eEF2K H23R mutant (2 to end residues) assessed as residual activity at 10 uM using RKKFGESEKTKTK as substrate incubated for 40 mins in presence of [gamma-33P]ATP at Km concentration by radiometric assay relative to control.
In experiment [15] the target is Casein kinase II subunit alpha' (Homo sapiens) (UniProt P19784). As to the kind of experiment: Inhibition of recombinant full length human CK2alpha2 assessed as residual activity at 10 uM using RRRDDDSDDD as substrate incubated for 40 mins in presence of [gamma-33P]ATP at Km concentration by radiometric assay relative to control.
Experiment [16] has as its target Ephrin type-A receptor 5 (Homo sapiens) (UniProt P54756). As to the kind of experiment: Inhibition of recombinant human EPHA5 (655 to 956 residues) assessed as residual activity at 10 uM using poly (Glu,Tyr) 4:1 as substrate incubated for 40 mins in presence of [gamma-33P]ATP at Km concentration by radiometric assay relative to control.
The target of experiment [17] is Cyclin-dependent kinase 1/cyclin B1 (Homo sapiens) (UniProt P06493+P14635). The experiment can be described thus: Inhibition of human full length recombinant CDK1/cyclinB assessed as residual activity at 10 uM using Histone H1 as substrate incubated for 40 mins in presence of [gamma-33P]ATP at Km concentration by radiometric assay relative to control. It is filed as protein-complex assay.

Experiment [18] addresses Mitogen-activated protein kinase 14 (Homo sapiens) (UniProt Q16539). As to the kind of experiment: Inhibition of recombinant full length human SAPK2alpha assessed as residual activity at 10 uM using myelin basic protein as substrate incubated for 40 mins in presence of [gamma-33P]ATP at Km concentration by radiometric assay relative to control.
In experiment [19] the target is Casein kinase I isoform gamma-1 (Homo sapiens) (UniProt Q9HCP0). As to the kind of experiment: Inhibition of recombinant human CK1gamma1 (25 to 355 residues) assessed as residual activity at 10 uM using KRRRALS(p)VAS as substrate incubated for 40 mins in presence of [gamma-33P]ATP at Km concentration by radiometric assay relative to control.
For experiment [20], the species on record is Homo sapiens. As to the kind of experiment: Selectivity ratio of Ki for IP6K2 (unknown origin) to Ki for IP6K1 (unknown origin). A digest of the protocol: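 Purified IP6K1, IP6K2 and IP6K3 were each tested in an ADP-Glo Max luminescence assay optimized for IP6K, with 1 mM ATP consumed as the kinase reaction proceeds. IC50 values from each isoform were converted to Ki with the Cheng-Prusoff equation, and the Ki ratio versus IP6K1 was taken.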

Experiment [21] concerns the target Serine/threonine-protein kinase 4 (Homo sapiens) (UniProt Q13043). The experiment can be described thus: Inhibition of full length recombinant human MST1 assessed as residual activity at 10 uM using KKSRGDYMTMQIG as substrate incubated for 40 mins in presence of [gamma-33P]ATP at Km concentration by radiometric assay relative to control.

Serine/threonine-protein kinase 17A (Homo sapiens), sequence (Q9UEE5 whole entry): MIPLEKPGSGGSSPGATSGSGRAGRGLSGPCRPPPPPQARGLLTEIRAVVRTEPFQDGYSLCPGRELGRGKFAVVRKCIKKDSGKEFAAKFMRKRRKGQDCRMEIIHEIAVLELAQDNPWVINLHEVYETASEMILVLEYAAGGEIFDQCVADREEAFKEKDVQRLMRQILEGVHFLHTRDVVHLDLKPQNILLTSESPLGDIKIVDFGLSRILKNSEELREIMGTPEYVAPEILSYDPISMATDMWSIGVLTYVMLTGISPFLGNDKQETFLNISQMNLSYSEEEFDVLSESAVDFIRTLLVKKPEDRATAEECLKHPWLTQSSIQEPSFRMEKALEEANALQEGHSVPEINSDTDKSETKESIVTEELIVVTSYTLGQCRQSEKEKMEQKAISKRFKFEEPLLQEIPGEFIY
Tyrosine-protein kinase Lyn (Homo sapiens), sequence (P07948 2-512 limits assumed): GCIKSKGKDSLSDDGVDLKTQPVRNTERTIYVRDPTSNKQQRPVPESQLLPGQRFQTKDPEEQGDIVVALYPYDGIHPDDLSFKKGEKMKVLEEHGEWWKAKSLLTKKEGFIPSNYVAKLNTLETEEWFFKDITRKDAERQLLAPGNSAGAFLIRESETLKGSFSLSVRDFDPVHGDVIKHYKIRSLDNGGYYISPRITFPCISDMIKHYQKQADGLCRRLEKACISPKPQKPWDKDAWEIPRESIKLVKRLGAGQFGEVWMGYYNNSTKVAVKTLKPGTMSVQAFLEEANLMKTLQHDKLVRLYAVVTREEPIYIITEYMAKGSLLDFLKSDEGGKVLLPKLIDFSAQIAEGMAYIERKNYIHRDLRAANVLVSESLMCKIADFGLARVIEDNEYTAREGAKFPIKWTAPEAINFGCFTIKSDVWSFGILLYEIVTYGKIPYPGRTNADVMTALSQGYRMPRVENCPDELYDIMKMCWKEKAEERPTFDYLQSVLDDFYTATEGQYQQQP
Tyrosine-protein kinase ABL1 (Homo sapiens), sequence (P00519 whole entry): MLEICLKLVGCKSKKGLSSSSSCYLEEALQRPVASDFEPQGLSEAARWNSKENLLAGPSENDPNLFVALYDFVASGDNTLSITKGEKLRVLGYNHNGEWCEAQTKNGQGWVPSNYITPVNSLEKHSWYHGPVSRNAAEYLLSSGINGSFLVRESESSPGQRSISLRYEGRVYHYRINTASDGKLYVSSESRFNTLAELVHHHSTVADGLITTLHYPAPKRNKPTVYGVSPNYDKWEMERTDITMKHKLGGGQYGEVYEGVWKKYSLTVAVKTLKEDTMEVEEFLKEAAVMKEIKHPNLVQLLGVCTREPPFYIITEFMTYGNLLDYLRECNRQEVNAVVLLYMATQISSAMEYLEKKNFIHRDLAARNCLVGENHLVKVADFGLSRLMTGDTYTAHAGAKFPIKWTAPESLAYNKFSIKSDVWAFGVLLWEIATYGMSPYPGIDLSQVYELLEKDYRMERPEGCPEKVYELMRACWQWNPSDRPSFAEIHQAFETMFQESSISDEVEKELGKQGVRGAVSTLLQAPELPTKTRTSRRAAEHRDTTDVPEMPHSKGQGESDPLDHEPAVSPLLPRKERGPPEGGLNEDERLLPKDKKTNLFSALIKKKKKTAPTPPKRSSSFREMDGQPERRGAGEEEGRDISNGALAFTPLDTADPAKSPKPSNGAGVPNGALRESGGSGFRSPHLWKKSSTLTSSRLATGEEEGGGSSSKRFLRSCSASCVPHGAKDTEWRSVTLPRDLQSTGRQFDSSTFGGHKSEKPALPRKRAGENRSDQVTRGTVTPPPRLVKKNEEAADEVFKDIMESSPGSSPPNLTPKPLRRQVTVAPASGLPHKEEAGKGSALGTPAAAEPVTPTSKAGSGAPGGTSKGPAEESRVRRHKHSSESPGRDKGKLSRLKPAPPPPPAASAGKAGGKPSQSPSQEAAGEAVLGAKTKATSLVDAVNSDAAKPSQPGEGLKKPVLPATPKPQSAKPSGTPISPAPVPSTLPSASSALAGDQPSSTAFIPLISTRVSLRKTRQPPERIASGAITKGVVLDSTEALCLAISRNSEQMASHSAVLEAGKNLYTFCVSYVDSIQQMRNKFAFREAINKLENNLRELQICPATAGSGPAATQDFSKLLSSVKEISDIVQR
cGMP-dependent protein kinase 1 (Homo sapiens), sequence (Q13976 whole entry): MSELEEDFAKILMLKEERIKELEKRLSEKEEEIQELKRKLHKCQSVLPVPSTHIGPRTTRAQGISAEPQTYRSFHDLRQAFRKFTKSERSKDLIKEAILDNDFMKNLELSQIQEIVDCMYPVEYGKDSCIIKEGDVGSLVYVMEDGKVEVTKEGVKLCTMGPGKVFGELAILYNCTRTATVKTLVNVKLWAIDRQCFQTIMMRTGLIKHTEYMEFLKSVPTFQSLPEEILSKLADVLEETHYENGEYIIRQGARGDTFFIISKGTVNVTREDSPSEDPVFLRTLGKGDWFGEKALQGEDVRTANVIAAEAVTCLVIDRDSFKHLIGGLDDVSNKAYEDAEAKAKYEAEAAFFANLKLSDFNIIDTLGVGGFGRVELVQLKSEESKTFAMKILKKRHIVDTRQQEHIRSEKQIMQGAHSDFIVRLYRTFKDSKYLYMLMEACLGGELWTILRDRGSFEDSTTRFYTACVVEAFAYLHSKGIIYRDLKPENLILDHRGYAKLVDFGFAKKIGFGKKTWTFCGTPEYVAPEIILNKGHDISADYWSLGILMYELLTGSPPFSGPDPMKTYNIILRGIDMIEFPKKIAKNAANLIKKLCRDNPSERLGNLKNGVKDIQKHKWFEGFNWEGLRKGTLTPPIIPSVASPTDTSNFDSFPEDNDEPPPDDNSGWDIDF
Ephrin type-B receptor 4 (Homo sapiens), sequence (P54760 whole entry): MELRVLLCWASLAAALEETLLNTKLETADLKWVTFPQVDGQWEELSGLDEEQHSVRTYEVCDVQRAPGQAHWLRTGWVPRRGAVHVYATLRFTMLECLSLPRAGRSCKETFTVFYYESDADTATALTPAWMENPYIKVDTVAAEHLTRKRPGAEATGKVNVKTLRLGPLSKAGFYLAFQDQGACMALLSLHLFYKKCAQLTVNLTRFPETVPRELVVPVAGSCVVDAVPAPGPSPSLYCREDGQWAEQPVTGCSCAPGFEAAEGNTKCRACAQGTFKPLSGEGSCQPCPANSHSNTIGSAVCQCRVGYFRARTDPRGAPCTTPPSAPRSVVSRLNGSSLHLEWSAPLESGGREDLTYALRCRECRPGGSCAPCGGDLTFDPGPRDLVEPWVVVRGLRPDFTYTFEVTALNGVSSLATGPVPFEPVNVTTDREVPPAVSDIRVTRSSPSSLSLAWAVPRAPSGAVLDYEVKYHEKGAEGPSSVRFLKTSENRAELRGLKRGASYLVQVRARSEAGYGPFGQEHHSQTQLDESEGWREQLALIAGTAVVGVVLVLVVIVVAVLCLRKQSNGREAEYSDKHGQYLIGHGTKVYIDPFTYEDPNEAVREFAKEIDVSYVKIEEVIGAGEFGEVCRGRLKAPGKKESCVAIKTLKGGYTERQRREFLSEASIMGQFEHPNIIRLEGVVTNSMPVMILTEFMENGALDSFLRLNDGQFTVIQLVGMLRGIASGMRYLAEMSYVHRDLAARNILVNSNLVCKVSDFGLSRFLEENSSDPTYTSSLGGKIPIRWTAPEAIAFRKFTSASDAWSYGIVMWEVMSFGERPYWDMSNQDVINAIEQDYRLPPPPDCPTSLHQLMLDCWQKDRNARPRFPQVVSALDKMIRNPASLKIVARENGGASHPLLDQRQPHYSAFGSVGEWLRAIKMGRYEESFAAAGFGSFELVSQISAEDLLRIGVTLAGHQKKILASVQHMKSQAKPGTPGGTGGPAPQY
Casein kinase II subunit alpha' (Homo sapiens), sequence (P19784 whole entry, looked up, the tested form may be a part): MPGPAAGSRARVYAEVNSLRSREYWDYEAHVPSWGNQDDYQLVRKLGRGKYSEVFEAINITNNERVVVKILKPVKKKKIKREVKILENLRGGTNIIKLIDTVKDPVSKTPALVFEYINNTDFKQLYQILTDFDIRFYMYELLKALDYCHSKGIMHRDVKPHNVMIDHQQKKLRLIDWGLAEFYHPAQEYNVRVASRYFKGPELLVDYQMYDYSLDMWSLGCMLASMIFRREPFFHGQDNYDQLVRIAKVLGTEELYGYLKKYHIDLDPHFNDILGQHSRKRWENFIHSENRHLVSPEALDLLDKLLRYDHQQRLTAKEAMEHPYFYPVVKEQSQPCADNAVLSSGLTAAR
Casein kinase I isoform gamma-1 (Homo sapiens), sequence (Q9HCP0 whole entry, looked up, the tested form may be a part, canonical isoform): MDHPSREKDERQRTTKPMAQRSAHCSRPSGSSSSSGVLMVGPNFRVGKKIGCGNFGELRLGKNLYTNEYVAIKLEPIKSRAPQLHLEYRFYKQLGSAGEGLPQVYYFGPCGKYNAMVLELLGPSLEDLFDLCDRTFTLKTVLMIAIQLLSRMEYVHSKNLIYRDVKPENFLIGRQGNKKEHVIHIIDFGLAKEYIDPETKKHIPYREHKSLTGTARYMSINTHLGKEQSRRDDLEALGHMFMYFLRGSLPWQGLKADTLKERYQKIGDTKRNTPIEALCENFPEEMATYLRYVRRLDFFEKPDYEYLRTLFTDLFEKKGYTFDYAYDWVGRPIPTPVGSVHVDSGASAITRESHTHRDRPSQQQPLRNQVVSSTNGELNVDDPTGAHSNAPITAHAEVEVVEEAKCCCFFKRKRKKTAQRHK
Inositol hexakisphosphate kinase 1, sequence (Q92551 whole entry, looked up): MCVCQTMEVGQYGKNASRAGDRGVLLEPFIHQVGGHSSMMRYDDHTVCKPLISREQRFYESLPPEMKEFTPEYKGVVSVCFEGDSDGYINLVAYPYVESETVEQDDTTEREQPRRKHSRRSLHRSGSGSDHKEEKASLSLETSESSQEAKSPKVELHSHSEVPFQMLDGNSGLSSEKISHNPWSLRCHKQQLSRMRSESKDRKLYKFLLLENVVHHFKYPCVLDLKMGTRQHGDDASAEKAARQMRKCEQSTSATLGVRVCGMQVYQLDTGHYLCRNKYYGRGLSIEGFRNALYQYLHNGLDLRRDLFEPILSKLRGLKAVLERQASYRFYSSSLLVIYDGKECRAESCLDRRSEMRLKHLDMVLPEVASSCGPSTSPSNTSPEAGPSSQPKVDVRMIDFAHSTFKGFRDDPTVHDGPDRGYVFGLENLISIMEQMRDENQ

For the molecule `COc1ccc2c(CCNc3nc(NCc4ccc(=O)[nH]c4)c4nc[nH]c4n3)c[nH]c2c1`, the Activity in experiment [1] was determined as 69%; in [2] it was 76%; in experiment [3], 69%; in [5], 94%; in experiment [6] it was 72%; in [7], 90%. Moreover, the Activity was found to be 97% in experiment [8]; 75% in [9]; 87% in experiment [10]; 86% in [11]; 63% in experiment [12]; 101% in experiment [13]. The Activity was found to be 46% in experiment [14]; 100% in experiment [15]; 114% in experiment [16]; 83% in [17]; 92% in experiment [18]; 6% in experiment [19]. In addition, in [21], the Activity came out at 82%. Moreover, in experiment [4], the ΔTm – broadly, the shift of the melting midpoint relative to a reference – amounted to 5.5 °C. The Ratio Ki in [20] amounted to 24.4.
